Results of several laboratories.
Target: Serine/threonine-protein kinase 26 (STK26, Homo sapiens, UniProt Q9P289)

CC1(C)NC(=O)c2[nH]c3c(Cl)c(Cl)ccc3c2C1C#N (stereo not shown) — ΔTm (thermal stability, DSF; 10 µM): 2.4 °C
CC(C)(C)c1nc(-c2cccc(NS(=O)(=O)c3c(F)cccc3F)c2F)c(-c2ccnc(N)n2)s1 — remaining activity (enzyme activity, inhibitor, radiometric; 1 µM): 103%
CN(CCCC(F)(F)F)c1nccc(-c2cnn3ncccc23)n1 — remaining signal (cell-free assay; 1 µM): 100%
Cc1ccc(NC(=O)c2ccc(C)c(C(F)(F)F)c2)cc1C#Cc1nn(C2CCC(O)CC2)c2ncnc(N)c12 (stereo not shown) — remaining signal (cell-free assay; 10 µM): 73%
C[C@H]1CCN(c2nccc(-c3cnn4ncccc34)n2)C1 — remaining signal (cell-free assay; 1 µM): 73%
Cc1sc(C(=O)NC2COC2)cc1-n1cc(NC(=O)Nc2c(F)cccc2Cl)cn1 — remaining activity (enzyme activity, inhibitor; 10 µM): 72.4%
C[C@H](c1ccc(F)cc1)N(Cc1cccc(C(=O)O)c1)C(=O)c1cnc2ccccc2c1 — remaining binding (cell-free assay, competition with immobilised ligand; 1 µM): 79%
CN1CCC2(CC1)NC(=O)c1c(c3ccc(Cl)c(Cl)c3n1C)C2C#N (racemic) — ΔTm (thermal stability, DSF; 10 µM): 1.7 °C
N[C@@H]1CCN(c2nccc(-c3cnn4ncccc34)n2)C1 — remaining signal (cell-free assay; 1 µM): 100%
COc1cc(Cl)c(C(=O)N[C@@H](CN[C@H]2CC[C@@H](N)CC2)Cc2ccc(C#N)cc2)cc1-c1ccc(CN[C@H](C)c2ccc(C)cc2)o1 — remaining activity (enzyme activity, inhibitor; 1 µM): 94%
O=C1Nc2ccc(Cl)cc2C1=Cc1cc(Cl)c(O)c(Cl)c1 — remaining signal (cell-free assay; 0.5 µM): 101%
CC/C(=N\NC(=O)NCc1cccc(O)c1)c1ccc(O)c(C)c1O — inhibition (enzyme activity, inhibitor; 0.1 µM): 1.3%
Cc1cnc(NC2CCOCC2)nc1-n1cnc(C(=O)NC(CN)c2cc(F)cc(Cl)c2)c1 (stereo not shown) — remaining activity (enzyme activity, inhibitor, radiometric; 1 µM): 109%
COc1cccc2c(NCc3ccccc3)nc(-n3c(N)nc4ccccc43)nc12 — inhibition (target engagement in cells, inhibitor, chemoproteomics; 20 mM): 31.1%
Nc1nc(NC2CCCCC2)sc1C(=O)c1ccccc1 — remaining activity (enzyme activity, inhibitor; 10 µM): 76%
CCCS(=O)(=O)Nc1ccc(F)c(C(=O)c2c[nH]c3ncc(-c4ccc(Cl)cc4)cc23)c1F — inhibition (enzyme activity, inhibitor; 1 µM): < 10%
COc1cc(Nc2cnc(C#N)c(O[C@H](C)CN(C)C)n2)ncc1-c1cnn(C)c1 — remaining activity (enzyme activity, inhibitor, radiometric; 1 µM): 83%
Cc1nccc(COC(=O)N2C[C@@H]3[C@@H](CNC(=O)c4ccc5[nH]nnc5c4)[C@@H]3C2)n1 — remaining binding (cell-free assay, competition with immobilised ligand; 1 µM): 77%
CN(C)c1nccc(-c2cnn3ncccc23)n1 — remaining signal (cell-free assay; 1 µM): 100%
Cn1c(=O)n(-c2ccc(C(C)(C)C#N)cc2)c2c3cc(-c4cnc5ccccc5c4)ccc3ncc21 — remaining activity (enzyme activity, inhibitor; 10 µM): 100%
c1ccc(N2CCN(Cc3nc4ccccc4[nH]3)CC2)nc1 — remaining binding (binding, competition with immobilised ligand; 1 µM): 100%
COc1cc(-c2cc(-c3ccc(N4CCNCC4)cc3)cnc2N)cc(OC)c1OC — inhibition (enzyme activity, inhibitor; 1 µM): 1%
COc1cc(/C=C/C(=O)CC(=O)/C=C/c2ccc(O)c(OC)c2)ccc1O — activity vs control (enzyme activity, inhibitor; 1 µM): 75%
Cc1noc([C@H]2C[C@@H](c3ccc(C(F)(F)F)cc3)CN(C(=O)N3CCS(=O)(=O)C3)C2)n1 — remaining binding (cell-free assay, competition with immobilised ligand; 1 µM): 74%
CN(C)C1CCN(CC#Cc2nn(C3CCCC3)c3nc(NCc4ccccc4)ncc23)C1 (stereo not shown) — inhibition (enzyme activity, inhibitor, FRET; 1 µM): 20%
NS(=O)(=O)c1cc(NC(=O)Cc2ccccc2)ccc1Oc1cccc(Cl)c1 — remaining binding (cell-free assay, competition with immobilised ligand; 1 µM): 99%
Nc1ncnc2occ(-c3ccc(NC(=O)Nc4cc(C(F)(F)F)ccc4F)cc3)c12 — remaining signal (cell-free assay, inhibitor; 20 µM): 2.6%
CN(C)c1nccc(-c2cnc3ncccn23)n1 — remaining signal (cell-free assay; 1 µM): 68%
COc1cc(-c2cc(-c3ccc(N4CCNCC4)cc3)cnc2C)cc(OC)c1OC — inhibition (enzyme activity, inhibitor; 0.1 µM): 9%
FC(F)(F)Oc1cccc(-c2cnc3ccc(-c4ccncc4)nn23)c1 — activity vs control (enzyme activity, inhibitor, radiometric; 5 µM): 87%
CC(C)(C)C(=O)c1sc(NC2CCCCC2)nc1N — remaining activity (enzyme activity, inhibitor; 10 µM): 90%
N#CC1c2c([nH]c3c(Cl)c(Cl)ccc23)C(=O)NC12CCCCC2 (racemic) — ΔTm (thermal stability, DSF; 10 µM): 0.1 °C
CC(C)(O)[C@H]1CC[C@H](Nc2ccc3ncc(-c4cccc(C(F)(F)F)c4)n3n2)CC1 — remaining activity (enzyme activity, inhibitor; 1 µM): 109%
CCN1CCC2(CC1)NC(=O)c1c(c3ccc(Cl)c(Cl)c3n1C)C2C#N (racemic) — ΔTm (thermal stability, DSF; 10 µM): -0.2 °C
CN(C)C(=O)Cn1cc(-c2nc(C3(c4ccc(-c5cnc(N)nc5)cc4)CC3)no2)cn1 — remaining binding (cell-free assay, competition with immobilised ligand; 1 µM): 89%
c1cnn2ncc(-c3ccnc(N4CCC45COC5)n3)c2c1 — remaining signal (cell-free assay; 1 µM): 64%
O=C(NS(=O)(=O)c1ccc(NCC2CCOCC2)c([N+](=O)[O-])c1)c1ccc(N2CCN(Cc3ccc(C(F)(F)F)cc3-c3ccc(Cl)cc3)CC2)cc1Oc1cnc2[nH]ccc2c1 — remaining binding (cell-free assay, competition with immobilised ligand; 1 µM): 72%
COc1cc2ncnc(Nc3ccc(Oc4ccccc4)c(C)c3C)c2cc1OC — inhibition (enzyme activity, inhibitor; 1 µM): 21%
Oc1ccc(-c2nc(-c3ccncc3)c(-c3ccc(F)cc3)[nH]2)cc1 — remaining signal (cell-free assay; 0.5 µM): 101%
CCC(=O)N[C@H]1CC[C@@H](C(=O)N(C)c2ccc(-c3nc4ccccc4o3)cc2)C1 — remaining binding (cell-free assay, competition with immobilised ligand; 1 µM): 76%
